Compounds with a hit are over-represented: about 0.63% of the library has one in this group of screens.
TRPML3 ag = human TRPML3 channel agonists, primary screen, cell-based, HEK293 TRPML3-YFP, Fluo-8 calcium fluorescence, 3 µM | Mucolipin-3 (Homo sapiens), Q8TDD5 | 220,000 compounds, 0.29% hits | 100% = the carbachol control signal | AID 1448, 2008 | activation, % at 3 µM;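 active = activation above its plate's cutoff, the mean activation of the plate's test wells plus 3 SD, cut at about 12% in these data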
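system = HEK293 cells stably carrying human TRPML3-YFP | doses = one concentration, 3 µM nominal, 0.3% DMSO | timing = dye loading 1 h 37 °C then 30 min ambient, 125 s read | detection = Fluo-8 calcium dye fluorescence, ex 470-495, em 515-575 nm | benchmarks = high control carbachol 87 µM, low control DMSO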
IDE cell inh = human IDE inhibitors in live cells, primary screen, fluorescence polarization, HEK cells, FAbetaB substrate. 320,000 compounds, 0.41% hits. inhibition, % at 5.59 µM. Insulin-degrading enzyme (Homo sapiens), P14735. FAbetaB cleavage;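 active = percent inhibition above the average of all tested compounds plus 3 SD, set per screening campaign, cut at about 16% in these data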;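 also: IDE supplied by intact live HEK cells; FP after avidin binding of uncleaved biotin substrate so inhibition keeps polarization high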
Target sequence (P14735 whole entry, looked up): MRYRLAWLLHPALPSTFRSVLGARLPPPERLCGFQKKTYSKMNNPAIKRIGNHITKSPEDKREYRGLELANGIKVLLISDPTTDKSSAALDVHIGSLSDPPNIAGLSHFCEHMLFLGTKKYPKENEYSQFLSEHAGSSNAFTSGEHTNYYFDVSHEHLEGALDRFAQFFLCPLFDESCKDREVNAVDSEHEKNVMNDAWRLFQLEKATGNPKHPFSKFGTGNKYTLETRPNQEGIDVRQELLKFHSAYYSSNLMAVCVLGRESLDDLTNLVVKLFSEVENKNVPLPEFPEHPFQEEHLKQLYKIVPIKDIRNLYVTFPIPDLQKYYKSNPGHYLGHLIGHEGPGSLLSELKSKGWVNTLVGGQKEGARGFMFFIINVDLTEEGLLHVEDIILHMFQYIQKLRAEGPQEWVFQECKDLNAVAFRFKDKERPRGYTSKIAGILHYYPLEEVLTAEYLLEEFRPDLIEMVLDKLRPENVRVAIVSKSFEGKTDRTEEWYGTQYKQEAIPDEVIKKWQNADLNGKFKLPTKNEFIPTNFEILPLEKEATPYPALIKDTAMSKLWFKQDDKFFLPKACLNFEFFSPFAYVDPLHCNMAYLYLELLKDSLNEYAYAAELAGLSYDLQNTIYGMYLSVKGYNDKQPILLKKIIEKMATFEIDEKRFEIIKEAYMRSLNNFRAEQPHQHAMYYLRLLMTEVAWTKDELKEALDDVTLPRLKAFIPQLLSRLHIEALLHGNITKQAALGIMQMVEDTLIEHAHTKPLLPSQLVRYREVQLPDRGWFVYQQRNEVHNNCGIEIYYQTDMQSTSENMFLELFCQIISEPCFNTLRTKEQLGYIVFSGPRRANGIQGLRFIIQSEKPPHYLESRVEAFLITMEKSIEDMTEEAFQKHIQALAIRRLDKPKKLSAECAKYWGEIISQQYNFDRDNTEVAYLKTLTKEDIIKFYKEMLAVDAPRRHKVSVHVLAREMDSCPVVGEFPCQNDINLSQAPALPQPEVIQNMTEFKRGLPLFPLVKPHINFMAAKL
zfTRPN1 agonist = zebrafish TRPN1 channel agonists, primary screen, cell-based, HEK293, calcium fluorescence; AID 1424, 2008; transient receptor potential cation channel N1 (TRPN1/NompC), Danio rerio; HEK293 zebrafish TRPN1-YFP, Fluo-8 calcium fluorescence; 100% = response to 87 µM carbachol; activation, % at 3 µM; 220,000 compounds, 0.18% hits;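 active = activation above its plate's cutoff, the mean activation of test wells on that plate plus 3 SD, cut at about 19% in these data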
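System: zebrafish TRPN1-YFP in HEK293 cells / Dosing: 3 µM single point / Timing: dye loading 1 h at 37 °C, then 30 min room temperature / Signal: Fluo-8 calcium fluorescence, excitation 470-495 nm, emission 515-575 nm / Read-out basis: percent activation from peak over basal fluorescence ratio, control-normalized / Control set: high carbachol 87 µM, low DMSO alone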
IDE cell activ = human IDE activators in live cells, primary screen, fluorescence polarization, HEK cells, FAbeta-B substrate. FAbeta-B cleavage; 0% vehicle, 100% cell-free pure enzyme wells. activation, % at 5.96 µM. 340,000 compounds, 0.073% hits. AID 493087, 2011;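 active = activation above the mean of all tested compounds plus 3 SD, set per screening campaign, cut at about 17% in these data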
IDE cell inh cf = human IDE inhibitors in live cells, confirmation, fluorescence polarization, HEK cells, FAbetaB substrate; shares compounds with IDE cell inh; FAbetaB cleavage; inhibition, % at 5.59 µM; 1,200 compounds, 51% hits;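 active = mean inhibition across triplicate wells above the cutoff set by the earlier primary insulin-degrading enzyme screen, cut at about 16% in these data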
HEK293 tox = cytotoxicity in HEK cells, cytotoxicity control for IDE inhibitor project, cell-based, luminescence. inhibition, % at 5.59 µM. HEK293 cytotoxicity, ATP luminescence. shares compounds with IDE cell inh. 1,200 compounds, 28% hits; in the data active = inhibition above about 22%
Numbers stand for hits; n = inactive; x = not tested or not shown.

SMILES	TRPML3 ag	IDE cell inh	zfTRPN1 agonist	IDE cell activ	IDE cell inh cf	HEK293 tox
O=C(c1ccco1)N1CCN(c2ccnc3cc(Cl)ccc23)CC1	n	26.3	n	n	17.6	n
CC(=O)c1sc(N/N=C\c2cccc(Br)c2)nc1C	n	40	n	n	106	n
O=C(COc1ccc(S(=O)(=O)N2CCOCC2)cc1)N1CCN(c2ccccc2)CC1	x	20.8	x	n	n	22.3
Cn1nccc1C(=O)N/N=C/c1c(O)ccc2ccccc12	x	16.2	x	n	22.4	110.9
CC(=O)Oc1c(Cl)cc(Cl)cc1/C=C/c1ccc2ccccc2n1	n	45	n	n	68	n
O=C(c1cccn2c(=O)c3cc(Cl)ccc3nc12)N1CCN(Cc2ccc3c(c2)OCO3)CC1	n	30.8	n	n	n	n
O=S(=O)(NC(=S)NC1CCCCC1)c1ccc(Br)cc1	n	n	n	n	x	x
COc1cc(/C=C(\C#N)C(=O)c2c[nH]c3ccccc23)cc(OC)c1O	n	38	n	n	159	n
O=C(NCc1ccccn1)c1cc(-c2ccc(Cl)cc2)oc1C(F)(F)F	n	16.5	n	x	n	n
CCCOc1ccc(C(=O)CCC(=O)OCC(=O)Nc2cc(C)on2)cc1	n	x	n	x	x	x
CC1=CC(C)(C)Nc2ccc(OC(=O)c3cccnc3)cc21	n	22	n	n	33	103
COc1ccc(C(=O)NNC(=S)NC(=O)c2ccco2)cc1	n	n	n	n	x	x
Cc1ccc(C(C(=O)NCc2ccc(F)cc2)N(Cc2ccco2)C(=O)c2snc(C(N)=O)c2N)o1 (configuration not stated)	x	n	x	n	x	x
O=C(N/N=C\c1c(O)ccc2ccccc12)c1ccc(O)cc1	x	n	x	n	x	x
Cc1cc(/C=C2\SC(=S)NC2=O)cc(C)c1O	n	16.4	n	n	30.6	n
O=C(C1CCC1)N1CCN(c2ccnc3cc(Cl)ccc23)CC1	n	21.3	n	n	17.9	n
CCCCCCc1cc2cc(/C(N)=N/NC(=O)c3ccncc3)c(=O)oc2cc1O	x	29	x	n	97	n
O=C(Nc1csc([N+](=O)[O-])c1)Nc1c(Cl)cccc1Cl	n	n	n	n	x	x
CCCCn1c(N)c(Br)c(=O)[nH]c1=O	n	n	n	n	x	x
Cc1ccn(C)c(=N)c1	n	n	n	n	x	x
CCOC(=O)N1CCN(CC(O)COc2ccc(-c3ccccc3)cc2)CC1 (configuration not stated)	x	16.6	x	n	n	n
Cc1ccc(C(=O)N/N=C/c2c(O)ccc3ccccc23)cn1	x	64.2	x	n	104.7	95.5
CCOc1ccc2nc(SCC3CC3(Cl)Cl)[nH]c2c1 (configuration not stated)	n	16.2	n	n	n	29.5
O=S(=O)(c1ccccc1OC(F)(F)F)N1CCN(c2ccnc3cc(Cl)ccc23)CC1	x	n	x	n	x	x
CC(=O)NCCc1c(C)n(Cc2ccccc2)c2ccccc12	x	n	x	n	x	x
SMILES	TRPML3 ag	IDE cell inh	zfTRPN1 agonist	IDE cell activ	IDE cell inh cf	HEK293 tox
O=C(NCC(=O)N1CCN(Cc2ccccc2)CC1)c1cc(Cl)cc([N+](=O)[O-])c1	x	n	x	n	x	x
Cc1[nH]n(-c2ccccc2)c(=S)c1C=Nc1ccc([N+](=O)[O-])cc1	n	19.9	n	n	n	n
Cc1cccc(N2CCN(CC(=O)Nc3ccc(S(=O)(=O)N4CCOCC4)cc3)CC2)c1C	x	19.0	x	n	n	43.0
CCCNC(=O)NC(=O)CSc1cccc(C(F)(F)F)c1	n	n	n	n	x	x
Cc1c(NC(=O)/C(C#N)=C/c2ccc(-c3ccc(Cl)cc3)o2)c(=O)n(-c2ccccc2)n1C	n	64	n	n	40	n
C/C(=N\NC(=O)C1CC1)c1ccc(C)cc1C	x	n	x	n	x	x
CC(NC(=O)C1CCN(S(=O)(=O)c2ccc3c(c2)NC(=O)CO3)CC1)c1ccccc1 (configuration not stated)	x	n	x	n	x	x
CC1=CC(C)(C)Nc2ccc(OC(=O)C(C)N3C(=O)c4ccccc4C3=O)cc21 (configuration not stated)	n	26	n	n	24	76
O=C(NCC1CCCO1)c1cccc2c1C(=O)c1ccc(N3CCC(Cc4ccccc4)CC3)cc1S2(=O)=O (configuration not stated)	x	50	x	n	83	50
C/C(=N/NC(=O)CN1CCN(Cc2ccccc2Cl)CC1)c1cccs1	n	n	n	x	x	x
C/C(=N\NC(=O)CCc1ccc(S(=O)(=O)N2CCOCC2)cc1)c1ccc(Br)cc1	n	n	n	n	x	x
COc1ccc(-c2cn3c(C)c(C(=O)Nc4cccc(C)n4)sc3n2)cc1	n	n	n	n	x	x
COc1ccc(OC)c(N(CC(=O)N2CCCC2)S(=O)(=O)c2ccc(C)cc2)c1	x	n	x	n	x	x
N#Cc1cc(C(=O)c2cc(F)ccc2O)cn(-c2nccs2)c1=O	22.5	33.1	28.3	n	66.6	n
O=C(OC1CCOC1=O)c1cc(-c2cccs2)nc2ccccc12 (configuration not stated)	n	n	n	n	x	x
N#C/C(=C\c1coc2ccccc2c1=O)C(N)=S	n	n	n	n	x	x
COc1cccc(C2=CC(c3ccccc3)n3ncnc3N2)c1 (configuration not stated)	n	n	n	x	x	x
CC(=O)c1sc(N/N=C\c2ccc(Br)cc2)nc1C	n	37	n	n	76	n
CCn1c(SC)nnc1C1CCCN(CC(=O)Nc2ccccc2N2CCOCC2)C1 (configuration not stated)	x	n	x	n	x	x
COc1cc(-c2cc(=O)c3ccccc3o2)ccc1O	n	25	n	n	24	n
O=C(Oc1ccc(F)cc1)c1cccnc1	x	n	x	n	x	x
CC(C)CNC(=O)/C=C/C=C/c1ccc2c(c1)OCO2	x	n	x	n	x	x
C#CCOCCOCCOCCNc1nc(N2CCN(C(=O)CCCCCCCCCCNC(=O)[C@H](CCCN=C(N)N)n3cc(C[C@@H](C)CC)nn3)CC2)nc(N2CCN(C(=O)CCCCCCCCCCNC(=O)[C@@H]([C@H](C)CC)n3cc(CCCCCN)nn3)CC2)n1	x	n	x	x	x	x
CCN(Cc1ccncc1)Cc1nc(CC2CC2)no1	n	n	n	n	x	x
O=C(c1cccn2c(=O)c3ccccc3nc12)N1CCN(Cc2ccc3c(c2)OCO3)CC1	n	n	n	n	x	x
O=c1[nH]oc2cc(Cl)ccc12	n	16.7	n	n	n	n
Cc1nc(Nc2nc(CSc3nc4ccccc4[nH]3)cc(=O)[nH]2)nc2ccccc12	n	45	n	n	n	42

Screens: PubChem, The Scripps Research Institute Molecular Screening Center
